Results of several laboratories.

Cc1nn(C)cc1-c1nc2c(N3CCN(Cc4ccc(Cl)cc4)CC3)c(Cl)cnc2[nH]1  remaining binding (Receptor tyrosine-protein kinase erbB-3 (ERBB3, Homo sapiens, UniProt P21860); binding, competition with immobilised ligand; 1 µM): 95%
C#Cc1n[nH]c2c(-c3cn([C@@H](C)c4ccccn4)c(=O)[nH]c3=O)cc(F)cc12  inhibition (Serine/threonine-protein kinase PAK 4 (PAK4, Homo sapiens, UniProt O96013); enzyme activity, inhibitor; 0.1 µM): 0.2%
Cn1c(=O)n(CCC(C)(C)O)c2cc(Nc3nc(N4CCCC(CO)C4)ncc3Cl)ccc21 (stereo not shown)  Dmax (B-cell lymphoma 6 protein (BCL6, Homo sapiens, UniProt P41182); protein level, degrader; SU-DHL-4): ~60%
CCSC(=O)N1CCCCCC1  kinact/KI (Aldehyde dehydrogenase, mitochondrial (ALDH2, Homo sapiens, UniProt P05091); enzyme activity, inhibitor): 76 M⁻¹ s⁻¹
COc1cc(Nc2ncc(F)c(Nc3ccc4c(n3)NC(=O)C(C)(C)O4)n2)cc(OC)c1OC  inhibition (Serine/threonine-protein kinase 38-like (STK38L, Homo sapiens, UniProt Q9Y2H1); binding; 10 µM): 48%
C[C@H](C(=O)N[C@H]1COc2ccccc2[C@@H]1S(C)(=O)=O)c1ccc(F)cc1  inhibition (Beta-3 adrenergic receptor (ADRB3, Homo sapiens, UniProt P13945); cell-free assay; 10 µM): -12%
CCN(CC)CCCC[C@H](NC(=O)[C@H](CC(C)C)NC(=O)[C@H](C)NC(=O)[C@H](Cc1ccccc1)NC(=O)c1ccc(C(C)(C)C)cc1)C(=O)N[C@@H](CO)C(=O)OC  ΔTm (Bromodomain-containing protein 2, BD1 (BRD2, Homo sapiens, UniProt P25440); thermal stability, DSF; 25 µM): 0.19 °C
C#Cc1n[nH]c2c(-c3cn([C@@H](C)c4ccccc4)c(=O)[nH]c3=O)cc(F)cc12  inhibition (Serine/threonine-protein kinase Sgk1 (SGK1, Homo sapiens, UniProt O00141); enzyme activity, inhibitor; 0.1 µM): -1.8%
COc1ncccc1-c1cnn2ccc(N3CCN(C(=O)OC(C)C)CC3)nc12  remaining binding (Serine/threonine-protein kinase SBK1 (SBK1, Homo sapiens, UniProt Q52WX2); binding, competition with immobilised ligand; 1 µM): 84%
Nc1ncc(-c2nc(N3CCOCC3)nc(N3CCOCC3)n2)c(C(F)F)n1  remaining binding (Calcium/calmodulin-dependent protein kinase type II subunit gamma (CAMK2G, Homo sapiens, UniProt Q13555); binding, competition with immobilised ligand; 10 µM): 73%
